Reference: ChEMBL document CHEMBL1240306, “Allosteric inhibitors of Bcr-abl-dependent cell proliferation” (Nat Chem Biol, 2006)

Assays:
[1] = Cytotoxic activity against mouse 32D cells transfected with p210 Bcr-abl; format: cell-based
[2] = Antiproliferative activity against mouse 32D Bcr-abl negative cells assessed as proliferation after 48 hrs by MTT assay
[3] = tested on: HL-60; assay: Antiproliferative activity against human HL60 Bcr-abl negative cells assessed as cell viability after 48 hrs by MTT assay; format: functional, cell-based; conditions: HL-60, 48 h
Outline: (§1)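 Cells seeded at 0.3–0.6 × 10^6/ml in duplicate or triplicate with increasing compound (0.005–10 μM), 37 °C, 5% CO2, 48 h. Viability by MTT dye reduction, expressed as % growth of DMSO-treated cells; IC50 from dose-response curves. Ba/F3 lines carry geneticin selection (1 mg/ml) in RPMI-1640/10% FBS; parental Ba/F3 kept with 10 U/ml murine IL-3.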

[4] = tested on: K562; assay: Antiproliferative activity against human K562 expressing Bcr-abl assessed as proliferation after 48 hrs by MTT assay; format: functional, cell-based; conditions: K562, 48 h; outline: as §1
[5] = tested on: Jurkat; assay: Antiproliferative activity against human Jurkat Bcr-abl negative cells assessed as proliferation after 48 hrs by MTT assay; format: functional, cell-based; outline: as §1
[6] = Antiproliferative activity against human SUP-B15 expressing Bcr-abl assessed as proliferation after 48 hrs by MTT assay; format: functional; conditions: SUP-B15, 48 h; outline: as §1
[7] = Antiproliferative activity against human M07e Bcr-abl negative cells expressing stem cell factor assessed as proliferation after 48 hrs by MTT assay; format: functional, cell-based; conditions: M-07e
Outline: (§2)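 Human megakaryoblastic Mo7e cells grown in RPMI-1640, 20% FBS, with either 5 ng/ml human GM-CSF or 200 ng/ml stem cell factor (c-kit-driven growth). Compound up to 10 μM, 48 h at 37 °C; viability read by MTT reduction relative to DMSO-treated cells.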

[8] = Antiproliferative activity against human M07e Bcr-abl negative cells expressing granulocyte-macrophage colony stimulating factor assessed as proliferation after 48 hrs by MTT assay; format: functional, cell-based; conditions: M-07e; outline: as §2
[9] = Antiproliferative activity against mouse BA/F3 Bcr-abl negative cells expressing Tel-JAK1 kinase assessed as proliferation after 48 hrs by MTT assay; format: functional, cell-based; conditions: BaF3, 48 h; outline: as §1
[10] = Antiproliferation activity against mouse BA/F3 cells expressing Bcr-abl A334l mutant assessed as cell viability after 48 hrs by MTT assay; format: functional, cell-based; conditions: BaF3, 48 h, in the assay text read “A344L” for “A334l”; outline: as §1
[11] = Antiproliferation activity against mouse BA/F3 cells expressing Bcr-abl A337N mutant assessed as cell viability after 48 hrs by MTT assay; format: functional, cell-based; conditions: BaF3, 48 h; outline: as §1
[12] = Antiproliferation activity against mouse BA/F3 cells expressing Bcr-abl assessed as cell viability after 48 hrs by MTT assay; format: functional, cell-based; conditions: BaF3, 48 h; outline: as §1
[13] = target: Mitogen-activated protein kinase 12 (Homo sapiens) (UniProt P53778); assay: Inhibition of human SAPK3 activity at 10 uM by radiometric assay
[14] = target: BDNF/NT-3 growth factors receptor (Homo sapiens) (UniProt Q16620); assay: Inhibition of human TrkB activity at 10 uM by radiometric assay
[15] = target: Platelet-derived growth factor receptor beta (Homo sapiens) (UniProt P09619); assay: Inhibition of human PDGFR-beta activity at 10 uM by radiometric assay
[16] = target: Ribosomal protein S6 kinase alpha-1 (Homo sapiens) (UniProt Q15418); assay: Inhibition of human Rsk1 activity at 10 uM by radiometric assay
[17] = target: Serine/threonine-protein kinase D2 (Homo sapiens) (UniProt Q9BZL6); assay: Inhibition of human PKD2 activity at 10 uM by radiometric assay
[18] = target: Protein kinase C alpha type (Homo sapiens) (UniProt P17252); assay: Inhibition of human PKCalpha activity at 10 uM by radiometric assay
[19] = target: RAC-alpha serine/threonine-protein kinase (Homo sapiens) (UniProt P31749); assay: Inhibition of human PKBalpha activity at 10 uM by radiometric assay
[20] = target: Serine/threonine-protein kinase Nek2 (Homo sapiens) (UniProt P51955); assay: Inhibition of human NEK2 activity at 10 uM by radiometric assay
[21] = target: Mitogen-activated protein kinase 1 (Homo sapiens) (UniProt P28482); assay: Inhibition of human MAPK1 activity at 10 uM by radiometric assay
[22] = target: RAF proto-oncogene serine/threonine-protein kinase (Homo sapiens) (UniProt P04049); assay: Inhibition of human c-RAF activity at 10 uM by radiometric assay
[23] = target: Casein kinase II subunit alpha (Homo sapiens) (UniProt P68400); assay: Inhibition of human CK2 activity at 10 uM by radiometric assay
[24] = target: Mast/stem cell growth factor receptor Kit (Homo sapiens) (UniProt P10721); assay: Inhibition of human c-kit activity at 10 uM by radiometric assay
[25] = target: Vascular endothelial growth factor receptor 2 (Homo sapiens) (UniProt P35968); assay: Inhibition of human KDR activity at 10 uM by radiometric assay
[26] = target: Insulin receptor (Homo sapiens) (UniProt P06213); assay: Inhibition of human IR activity at 10 uM by radiometric assay
[27] = target: Insulin-like growth factor 1 receptor (Homo sapiens) (UniProt P08069); assay: Inhibition of human IGF-1R activity at 10 uM by radiometric assay
[28] = target: Vascular endothelial growth factor receptor 3 (Homo sapiens) (UniProt P35916); assay: Inhibition of human Flt-4 activity at 10 uM by radiometric assay
[29] = target: Fibroblast growth factor receptor 3 (Homo sapiens) (UniProt P22607); assay: Inhibition of human FGFR3 activity at 10 uM by radiometric assay
[30] = target: Tyrosine-protein kinase ZAP-70 (Homo sapiens) (UniProt P43403); assay: Inhibition of human ZAP-70 activity at 10 uM by radiometric assay
[31] = target: Tyrosine-protein kinase Fes/Fps (Homo sapiens) (UniProt P07332); assay: Inhibition of human Fes activity at 10 uM by radiometric assay
[32] = target: Tyrosine-protein kinase CSK (Homo sapiens) (UniProt P41240); assay: Inhibition of human CSK activity at 10 uM by radiometric assay
[33] = target: Tyrosine-protein kinase BTK (Homo sapiens) (UniProt Q06187); assay: Inhibition of human BTK activity at 10 uM by radiometric assay
[34] = target: Cytoplasmic tyrosine-protein kinase BMX (Homo sapiens) (UniProt P51813); assay: Inhibition of human Bmx activity at 10 uM by radiometric assay
[35] = target: 5'-AMP-activated protein kinase catalytic subunit alpha-2 (Rattus norvegicus) (UniProt Q09137); conditions: 10 uM
[36] = target: cAMP-dependent protein kinase catalytic subunit beta (Homo sapiens) (UniProt P22694); conditions: 10 uM
[37] = target: Serine/threonine-protein kinase 3 (Homo sapiens) (UniProt Q13188); conditions: 10 uM
[38] = target: Platelet-derived growth factor receptor alpha (Homo sapiens) (UniProt P16234); conditions: 10 uM

BDNF/NT-3 growth factors receptor (Homo sapiens), sequence (Q16620 32-822 limits assumed): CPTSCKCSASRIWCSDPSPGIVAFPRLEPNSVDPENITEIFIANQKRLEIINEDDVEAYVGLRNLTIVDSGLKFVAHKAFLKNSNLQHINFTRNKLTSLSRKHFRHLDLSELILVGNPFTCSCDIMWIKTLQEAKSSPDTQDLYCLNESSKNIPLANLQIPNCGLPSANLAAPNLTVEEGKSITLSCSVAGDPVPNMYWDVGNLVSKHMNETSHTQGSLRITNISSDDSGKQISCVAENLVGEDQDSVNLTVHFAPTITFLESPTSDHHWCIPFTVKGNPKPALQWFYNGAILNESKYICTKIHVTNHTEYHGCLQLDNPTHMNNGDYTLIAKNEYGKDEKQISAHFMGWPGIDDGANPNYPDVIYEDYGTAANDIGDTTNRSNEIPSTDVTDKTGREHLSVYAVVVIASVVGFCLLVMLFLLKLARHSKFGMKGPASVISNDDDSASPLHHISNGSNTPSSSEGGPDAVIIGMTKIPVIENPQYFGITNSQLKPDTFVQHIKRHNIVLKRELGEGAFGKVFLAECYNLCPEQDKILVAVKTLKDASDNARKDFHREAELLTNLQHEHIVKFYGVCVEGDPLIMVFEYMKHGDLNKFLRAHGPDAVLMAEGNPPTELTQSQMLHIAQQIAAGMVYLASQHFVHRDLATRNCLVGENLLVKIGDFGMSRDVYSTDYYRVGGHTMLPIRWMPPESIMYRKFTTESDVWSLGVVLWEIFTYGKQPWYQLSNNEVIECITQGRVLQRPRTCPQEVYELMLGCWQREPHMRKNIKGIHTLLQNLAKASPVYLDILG
Fibroblast growth factor receptor 3 (Homo sapiens), sequence (P22607 23-806 limits assumed): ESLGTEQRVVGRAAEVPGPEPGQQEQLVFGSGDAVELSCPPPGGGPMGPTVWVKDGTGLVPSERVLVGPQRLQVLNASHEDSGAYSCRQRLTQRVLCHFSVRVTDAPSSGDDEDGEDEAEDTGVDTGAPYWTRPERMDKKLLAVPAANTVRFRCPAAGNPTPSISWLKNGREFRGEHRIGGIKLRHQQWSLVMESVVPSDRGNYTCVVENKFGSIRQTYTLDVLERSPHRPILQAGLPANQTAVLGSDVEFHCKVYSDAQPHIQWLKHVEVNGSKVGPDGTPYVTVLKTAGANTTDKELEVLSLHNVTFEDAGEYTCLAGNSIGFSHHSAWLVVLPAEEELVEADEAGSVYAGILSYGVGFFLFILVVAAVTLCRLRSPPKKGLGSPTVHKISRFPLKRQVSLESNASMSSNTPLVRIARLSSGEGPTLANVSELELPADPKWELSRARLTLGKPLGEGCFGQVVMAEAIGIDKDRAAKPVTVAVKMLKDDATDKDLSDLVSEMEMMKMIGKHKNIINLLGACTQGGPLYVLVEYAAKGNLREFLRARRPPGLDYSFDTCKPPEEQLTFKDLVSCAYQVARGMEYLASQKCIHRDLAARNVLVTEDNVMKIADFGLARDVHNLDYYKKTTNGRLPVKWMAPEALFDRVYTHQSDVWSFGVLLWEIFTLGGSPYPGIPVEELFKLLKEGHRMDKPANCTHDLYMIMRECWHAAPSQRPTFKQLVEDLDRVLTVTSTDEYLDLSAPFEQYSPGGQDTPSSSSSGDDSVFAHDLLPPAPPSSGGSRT
Mast/stem cell growth factor receptor Kit (Homo sapiens), sequence (P10721 whole entry): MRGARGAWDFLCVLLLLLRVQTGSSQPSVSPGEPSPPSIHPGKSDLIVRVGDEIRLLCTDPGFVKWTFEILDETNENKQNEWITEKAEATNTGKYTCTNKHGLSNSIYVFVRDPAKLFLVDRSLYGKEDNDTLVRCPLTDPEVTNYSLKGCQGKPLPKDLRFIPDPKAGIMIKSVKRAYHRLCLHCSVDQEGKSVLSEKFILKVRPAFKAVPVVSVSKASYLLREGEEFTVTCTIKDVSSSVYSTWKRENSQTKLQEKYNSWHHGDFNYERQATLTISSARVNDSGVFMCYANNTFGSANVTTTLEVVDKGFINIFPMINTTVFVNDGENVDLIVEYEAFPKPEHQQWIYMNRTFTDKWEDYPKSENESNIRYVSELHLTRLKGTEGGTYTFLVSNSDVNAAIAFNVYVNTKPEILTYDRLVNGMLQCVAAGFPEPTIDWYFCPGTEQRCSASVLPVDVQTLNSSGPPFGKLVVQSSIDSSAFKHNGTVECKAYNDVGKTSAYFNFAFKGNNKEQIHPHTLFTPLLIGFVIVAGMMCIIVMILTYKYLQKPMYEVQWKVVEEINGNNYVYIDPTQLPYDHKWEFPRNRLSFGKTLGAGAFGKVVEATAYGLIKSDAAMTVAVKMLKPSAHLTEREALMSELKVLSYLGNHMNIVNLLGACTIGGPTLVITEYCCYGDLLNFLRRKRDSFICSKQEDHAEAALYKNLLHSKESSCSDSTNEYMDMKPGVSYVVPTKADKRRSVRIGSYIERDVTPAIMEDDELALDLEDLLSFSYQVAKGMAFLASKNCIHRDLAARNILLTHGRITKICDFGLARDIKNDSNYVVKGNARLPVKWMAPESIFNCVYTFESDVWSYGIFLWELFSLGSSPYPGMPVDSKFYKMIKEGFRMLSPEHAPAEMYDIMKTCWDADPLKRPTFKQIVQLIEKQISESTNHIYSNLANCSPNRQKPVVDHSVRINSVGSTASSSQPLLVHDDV
Tyrosine-protein kinase Fes/Fps (Homo sapiens), sequence (P07332 whole entry): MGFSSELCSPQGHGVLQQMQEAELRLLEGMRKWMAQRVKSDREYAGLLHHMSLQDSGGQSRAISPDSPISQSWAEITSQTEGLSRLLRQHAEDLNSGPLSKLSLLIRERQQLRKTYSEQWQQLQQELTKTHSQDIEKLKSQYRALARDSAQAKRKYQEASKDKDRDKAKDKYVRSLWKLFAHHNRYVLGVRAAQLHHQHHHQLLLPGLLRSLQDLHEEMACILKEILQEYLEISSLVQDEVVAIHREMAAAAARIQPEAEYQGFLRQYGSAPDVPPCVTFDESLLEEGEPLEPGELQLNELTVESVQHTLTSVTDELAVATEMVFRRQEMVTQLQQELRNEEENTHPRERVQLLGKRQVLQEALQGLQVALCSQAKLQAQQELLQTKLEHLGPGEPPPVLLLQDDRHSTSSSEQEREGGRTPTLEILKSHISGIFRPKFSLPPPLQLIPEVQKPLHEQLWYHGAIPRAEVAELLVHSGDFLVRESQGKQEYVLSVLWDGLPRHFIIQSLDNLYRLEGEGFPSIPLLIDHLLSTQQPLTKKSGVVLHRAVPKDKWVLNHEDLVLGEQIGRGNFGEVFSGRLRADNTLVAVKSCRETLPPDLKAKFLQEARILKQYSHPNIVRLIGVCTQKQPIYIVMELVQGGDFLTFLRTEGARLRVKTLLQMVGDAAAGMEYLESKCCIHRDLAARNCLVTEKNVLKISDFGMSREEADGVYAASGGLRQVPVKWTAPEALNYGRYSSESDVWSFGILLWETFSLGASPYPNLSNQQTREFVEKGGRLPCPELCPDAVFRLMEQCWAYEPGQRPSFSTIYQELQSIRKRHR
Ribosomal protein S6 kinase alpha-1 (Homo sapiens), sequence (Q15418 whole entry): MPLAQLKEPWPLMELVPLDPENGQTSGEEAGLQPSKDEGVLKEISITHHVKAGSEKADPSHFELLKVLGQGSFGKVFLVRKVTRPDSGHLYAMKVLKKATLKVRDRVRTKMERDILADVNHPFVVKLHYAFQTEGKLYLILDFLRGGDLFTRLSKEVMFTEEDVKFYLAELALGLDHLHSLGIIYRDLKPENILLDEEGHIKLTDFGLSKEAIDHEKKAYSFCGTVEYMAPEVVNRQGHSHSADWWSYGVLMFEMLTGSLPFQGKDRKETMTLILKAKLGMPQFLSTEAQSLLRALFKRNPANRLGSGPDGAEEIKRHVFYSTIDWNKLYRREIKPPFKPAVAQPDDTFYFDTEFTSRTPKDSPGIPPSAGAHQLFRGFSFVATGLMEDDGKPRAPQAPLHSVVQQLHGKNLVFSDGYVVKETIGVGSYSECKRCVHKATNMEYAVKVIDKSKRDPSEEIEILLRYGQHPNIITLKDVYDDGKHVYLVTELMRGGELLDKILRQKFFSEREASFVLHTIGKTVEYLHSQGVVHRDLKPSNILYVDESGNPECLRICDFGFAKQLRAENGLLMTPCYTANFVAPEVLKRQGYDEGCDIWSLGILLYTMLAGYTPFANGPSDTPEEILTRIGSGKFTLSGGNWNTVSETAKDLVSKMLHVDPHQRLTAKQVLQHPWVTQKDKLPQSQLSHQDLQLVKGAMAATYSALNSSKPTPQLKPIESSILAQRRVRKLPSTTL
Mitogen-activated protein kinase 1 (Homo sapiens), sequence (P28482 whole entry): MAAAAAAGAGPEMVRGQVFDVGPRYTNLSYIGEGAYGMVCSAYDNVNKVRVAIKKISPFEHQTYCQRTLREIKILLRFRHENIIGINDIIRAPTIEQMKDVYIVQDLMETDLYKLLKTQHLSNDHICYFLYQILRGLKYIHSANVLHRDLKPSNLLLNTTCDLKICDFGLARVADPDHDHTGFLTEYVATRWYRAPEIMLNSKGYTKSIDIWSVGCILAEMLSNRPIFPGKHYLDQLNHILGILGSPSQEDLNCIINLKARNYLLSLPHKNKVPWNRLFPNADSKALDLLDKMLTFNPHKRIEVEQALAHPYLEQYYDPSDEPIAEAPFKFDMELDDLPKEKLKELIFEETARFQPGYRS
Casein kinase II subunit alpha (Homo sapiens), sequence (P68400 whole entry, looked up): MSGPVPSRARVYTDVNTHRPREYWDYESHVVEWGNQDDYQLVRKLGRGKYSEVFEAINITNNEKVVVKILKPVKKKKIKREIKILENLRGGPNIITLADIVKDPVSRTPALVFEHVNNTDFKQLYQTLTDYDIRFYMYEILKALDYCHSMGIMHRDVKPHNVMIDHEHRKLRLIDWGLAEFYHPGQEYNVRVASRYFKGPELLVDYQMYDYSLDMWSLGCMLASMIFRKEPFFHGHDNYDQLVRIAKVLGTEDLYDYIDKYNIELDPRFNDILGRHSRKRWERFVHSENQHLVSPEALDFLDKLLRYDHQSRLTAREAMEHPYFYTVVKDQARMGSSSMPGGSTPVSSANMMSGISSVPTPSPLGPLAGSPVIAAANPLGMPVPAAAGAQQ

Cc1ccc(NC(=O)c2ccc(CN3CCN(C)CC3)cc2)cc1Nc1nccc(-c2cccnc2)n1 [IMATINIB]
IC50 [1]: 190 nM
IC50 [2]: > 10 µM
IC50 [3]: > 10 µM
IC50 [4]: 109 nM
IC50 [5]: > 10 µM
IC50 [6]: 111 nM
IC50 [7]: 257 nM
IC50 [8]: > 10 µM
IC50 [9]: > 10 µM
IC50 [10]: 962 nM
IC50 [11]: 339 nM
IC50 [12]: 190 nM
inhibition [13]: 7%
inhibition [14]: 34%
inhibition [15]: 43%
inhibition [16]: 58%
inhibition [17]: 11%
inhibition [18]: 17%
inhibition [19]: 46%
inhibition [20]: 7%
inhibition [21]: 4%
inhibition [22]: 89%
inhibition [23]: 17%
inhibition [24]: 88%
inhibition [25]: 22%
inhibition [26]: 2%
inhibition [27]: 17%
inhibition [28]: 79%
inhibition [29]: 27%
inhibition [30]: 29%
inhibition [31]: 62%
inhibition [32]: 2%
inhibition [33]: 19%
inhibition [34]: 27%
inhibition [35]: 1%
inhibition [36]: 1%
inhibition [37]: 15%
inhibition [38]: 89%

NC(=O)c1cccc(-c2cc(Nc3ccc(OC(F)(F)F)cc3)ncn2)c1
IC50 [1]: 138 nM
IC50 [2]: > 10 µM
IC50 [3]: > 10 µM
IC50 [4]: 273 nM
IC50 [5]: > 10 µM
IC50 [6]: 268 nM
IC50 [7]: > 10000 nM
IC50 [8]: > 10 µM
IC50 [9]: > 10 µM
IC50 [10]: 2370 nM
IC50 [11]: > 10000 nM
IC50 [12]: 138 nM
inhibition [13]: 0%
inhibition [14]: 4%
inhibition [15]: 18%
inhibition [16]: 0%
inhibition [17]: 55%
inhibition [18]: 0%
inhibition [19]: 7%
inhibition [20]: 3%
inhibition [21]: 40%
inhibition [22]: 0%
inhibition [23]: 0%
inhibition [24]: 39%
inhibition [25]: 23%
inhibition [26]: 26%
inhibition [27]: 28%
inhibition [28]: 30%
inhibition [29]: 7%
inhibition [30]: 0%
inhibition [31]: 7%
inhibition [32]: 0%
inhibition [33]: 7%
inhibition [34]: 7%
inhibition [35]: 0%
inhibition [36]: 0%
inhibition [37]: 0%
inhibition [38]: 0%
